Assay results of several laboratories.
Compare with care: the assays were run in different laboratories.
Effect on: cell growth or viability

SMILES | cell line | technique | time | IC50
O=C(N/N=C/c1c(O)ccc2ccccc12)c1cc(-c2ccc3ccccc3c2)n[nH]1 | 1205Lu | MTS | 24 h | 20.4 µM
O=C1NC(=O)[C@@H](c2cn3c4c(cccc24)CCC3)[C@@H]1c1c[nH]c2ccccc12 | SW-1736 | MTT | 72 h | 0.11 µM
Oc1ccc(-c2ccc3cc(O)ccc3c2)c(O)c1 | CHL | MTT | 24 h | 119 µg/mL
CC(C)C(=O)Nc1ccc([N+](=O)[O-])c(C(F)(F)F)c1 | IOSE-144 | CCK-8 | 48 h | > 50 µM
COc1cc(N2CCC(N3CCN(C)CC3)CC2)ccc1Nc1ncc(Cl)c(Nc2ccccc2S(=O)(=O)C(C)C)n1 | BJ |  | 72 h | 0.9 µM
CC(C)C[C@H](NC(=O)[C@H](Cc1ccccc1)NC(=O)c1cnccn1)B(O)O | HuTu80 | ATP luminescence |  | 0.014 µM
COc1cc2nccc(Oc3ccc(NC(=O)C4(C(=O)Nc5ccc(F)cc5)CC4)cc3)c2cc1OC | BJ |  | 72 h | 4.52 µM
Oc1ccc(Nc2nc(-c3ccc(Cl)cc3)cs2)cc1 | 1205Lu | MTS | 72 h | 71.8 µM
Cc1[nH]c(/C=C2\C(=O)Nc3ccc(S(=O)(=O)N(C)c4cccc(Cl)c4)cc32)c(C)c1C(=O)N1CCN(C)CC1 | BJ |  | 72 h | 5.19 µM
CN(C)C/C=C/C(=O)Nc1cc2c(Nc3ccc(F)c(Cl)c3)ncnc2cc1O[C@H]1CCOC1 | KB-C2 | MTT | 72 h | 4.9 µM
Cc1cccc(-n2ncc(Br)c(Br)c2=O)c1 | NCI-H2444 | resazurin | 96 h | 0.31 µM
